The record followed here is ChEMBL document CHEMBL3244085, “Synthesis and biological evaluation of 10-oxa-11-deoxyprostaglandin E1 and 10-nor-9,11-secoprostaglandin F1 and their derivatives” (1978).

Assay [1] relates to Hamster. The assay can be described thus: Interruption of pregnancy in hamster at 1 mg, sc administered on day 3 of pregnancy. It counts as functional, organism-based. As to conditions: Cricetinae. The method in brief:
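Pregnant hamsters, ten per compound. A single 1 mg per animal dose is given subcutaneously in ethanol on day 3 of pregnancy, and interruption of pregnancy is scored (modified Giannina method).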

The next assay deals with Cricetinae. The assay is described as follows: Induction of uterus contraction in hamster at 20 ug. It counts as functional, tissue-based. In outline:
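Isolated hamster uterine strip in vitro, Holton method; compound added at 20 µg and scored for oxytocin-like contractile activity.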

Assay [2] has as its system Hamster. The assay can be described thus: Interruption of pregnancy in hamster at 12.5 ug, sc administered on day 3 of pregnancy relative to control. It counts as functional, Cricetinae.
Assay [3] can be described thus: (§1) Inhibition of PGE2-induced colon smooth muscle contraction in gerbil at 20 ug/15 ml pretreated for 30 seconds followed by PGE2-challenge measured after 90 seconds relative to control. It counts as functional, Gerbillinae. In outline: (§2)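 Isolated colon smooth muscle from male gerbils in a chamber (Holton method). Compound is introduced at the stated level per 15 mL; 30 s later 40 ng PGE2 is added. Antagonism is read as % inhibition of the PGE2 response.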

A short description of assay [4]: (§3) Inhibition of PGE2-induced colon smooth muscle contraction in gerbil at 40 ug/15 ml pretreated for 30 seconds followed by PGE2-challenge measured after 90 seconds relative to control. It counts as functional, Gerbillinae. The method in brief:
as §2

Assay [5] can be described thus: (§4) Inhibition of PGE2-induced colon smooth muscle contraction in gerbil at 80 ug/15 ml pretreated for 30 seconds followed by PGE2-challenge measured after 90 seconds relative to control. It counts as functional, Gerbillinae. In outline: as §2
Assay [6] is described as follows: (§5) Inhibition of PGE2-induced colon smooth muscle contraction in gerbil at 125 ug/15 ml pretreated for 30 seconds followed by PGE2-challenge measured after 90 seconds relative to control. It counts as functional, Gerbillinae. In outline: as §2
Assay [7] deals with Gerbillinae. The assay can be described thus: Inhibition of PGE2-induced colon smooth muscle contraction in gerbil at […] pretreated for 30 seconds followed by PGE2-challenge measured after 90 seconds. It counts as functional. The method in brief: as §2
Assay [8] relates to Gerbillinae. Described as §1. It counts as functional. The method in brief: as §2
Assay [9] has as its system Gerbillinae. The description is as §3. It counts as functional. The method in brief: as §2
The test system of assay [10] is Gerbillinae. The assay is described as §4. It counts as functional. In outline:
as §2

In assay [11] the test system is Gerbillinae. Described as §5. It counts as functional. The method in brief:
as §2

Structures are written as SMILES. Activity calls are given as the source filed them. The rule behind the calls is not given here.

On to `CCCCC[C@@H](O)/C=C/[C@H]1COC(=O)[C@@H]1CCCCCCC(=O)OC` (single isomer, unassigned), for which the result with Hamster [1] and in the assay on Cricetinae was inactive.
`CCCCC[C@H](O)/C=C/[C@@H]1[C@@H](C/C=C\CCCC(=O)O)[C@@H](O)C[C@H]1O` [DINOPROST] displayed an Activity in the assay with Hamster [2] of 100%.
On to `CCCCC[C@H](O)/C=C/[C@@H](CO)[C@H](CO)CCCCCCC(=O)OC`, for which the result in the assay with Hamster [1] and in the assay with Cricetinae was inactive. Moreover, the “inhibition (INH)” value came out at 0% in [3], 14% in assay [4], 26% in [5] and 41% in assay [6].
For `CCCCC[C@](C)(O)/C=C/[C@H]1COC(=O)[C@@H]1CCCCCCC(=O)OC` (racemic), the outcome with Hamster [1] and with Cricetinae was inactive. Besides, the inhibition result in the assay with Gerbillinae [7] is “inactive”.
With `CCCCC[C@@H](O)/C=C/[C@@H](CO)[C@H](CO)CCCCCCC(=O)OC`, the result in the assay with Hamster [1] and with Cricetinae was inactive. In addition, the inhibition entry in the assay on Gerbillinae [8], in the assay on Gerbillinae [9], in the assay with Gerbillinae [10] and with Gerbillinae [11] was “inactive” throughout.
Take `CCCCC[C@@](C)(O)/C=C/[C@H]1COC(=O)[C@@H]1CCCCCCC(=O)OC` (racemic): the result with Hamster [1] and in the assay with Cricetinae was inactive. The inhibition entry with Gerbillinae [7] was “inactive”.
`CCCCC[C@H](O)/C=C/[C@H]1COC(=O)[C@@H]1CCCCCCC(=O)OC` (racemic): the outcome in the assay with Hamster [1] and with Cricetinae was inactive.
